Measured values gathered from unrelated publications.
Protocols differ between the studies behind these lines.
Target: Ephrin type-B receptor 3 (EPHB3, Homo sapiens, UniProt P54753)

Compound	test	conditions	measurement	result
Cn1cc(Cl)c2c(Oc3c(F)cc(Nc4cc(Cl)nc(N)n4)cc3F)ccnc21	cell-free assay, competition with immobilised ligand	0.1 µM	remaining binding	100%
COc1cc2ncnc(Nc3ccc(Oc4ccccc4)c(C)c3C)c2cc1OC	enzyme activity, inhibitor	1 µM	inhibition	2%
CC(C)(C)C(=O)c1sc(NC2CCCCC2)nc1N	enzyme activity, inhibitor	10 µM	remaining activity	94%
CC(C)(C)c1nc2c(s1)c1nc(N)ncc1c1ccc(NS(=O)(=O)c3c(F)cccc3F)c(F)c12	enzyme activity, inhibitor, radiometric	1 µM	remaining activity	93%
COc1cc2ncnc(Nc3ccc(F)c(Cl)c3)c2cc1OCCCN1CCOCC1	cell-free assay	0.5 µM	remaining signal	57.5%
CCCOc1ccc([C@@H]2[C@@H](C(=O)O)[C@H](c3ccc4c(c3)OCO4)CN2CC(=O)Nc2c(CC)cccc2CC)cc1	cell-free assay, competition with immobilised ligand	1 µM	remaining binding	96%
COc1cc(Cl)c(C(=O)N[C@@H](CN[C@H]2CC[C@@H](N)CC2)Cc2ccc(C#N)cc2)cc1-c1ccc(CN[C@H](C)c2ccc(C)cc2)o1	enzyme activity, inhibitor	1 µM	remaining activity	97%
Cn1cncc1C1=CN(c2ncnc3[nH]cnc23)CCS1	enzyme activity, inhibitor, radiometric	50 nM	inhibition	12.8%
CC(C)(O)[C@H]1CC[C@H](Nc2ccc3ncc(-c4cccc(C(F)(F)F)c4)n3n2)CC1	enzyme activity, inhibitor	1 µM	remaining activity	87.9%
COc1ccnn2ncc(-c3ccnc(N(C)C)n3)c12	binding	1 µM	remaining binding	100%
Cc1cc(NC(=O)c2cccc3cc(-c4cccc5[nH]nc(N)c45)ccc23)ccc1F	enzyme activity, inhibitor	0.1 µM	activity vs control	88%
FC(F)c1nc2ccccc2n1-c1nc(N2CCOCC2)nc(N2CCOCC2)n1	enzyme activity, inhibitor	10 µM	remaining activity	113%
Nc1nc(Nc2ccccc2)sc1C(=O)c1c(F)cccc1F	enzyme activity, inhibitor	10 µM	remaining activity	59%
Clc1ccc(Nc2nnc(Cc3ccncc3)c3ccccc23)cc1	cell-free assay	0.5 µM	remaining signal	65.1%
Cn1nc(C(F)(F)F)cc1-c1cnc(N2CCc3cc(S(=O)(=O)Nc4c(F)cc(Cl)cc4F)cc(N4CCCC4=O)c32)nc1	cell-free assay, competition with immobilised ligand	1 µM	remaining binding	95%
CCN(CC)CCNC(=O)c1c(C)[nH]c(/C=C2\C(=O)Nc3ccc(F)cc32)c1C	enzyme activity, inhibitor	10 µM	inhibition	10%
CN(C)C(=O)Cn1cc(-c2nc(C3(c4ccc(-c5cnc(N)nc5)cc4)CC3)no2)cn1	cell-free assay, competition with immobilised ligand	1 µM	remaining binding	95%
Cc1sc(C(=O)NC2COC2)cc1-n1cc(NC(=O)Nc2c(F)cccc2Cl)cn1	enzyme activity, inhibitor	10 µM	remaining activity	97.2%
O=c1nc(-c2ccccn2)sc2ccccc12	cell-free assay, competition with immobilised ligand	1 µM	remaining binding	100%
C#Cc1cccc(Nc2ncnc3cc(OCCOC)c(OCCOC)cc23)c1	cell-free assay	0.5 µM	remaining signal	58%
O=C(Nc1cnn(-c2csc(C(=O)NC3COC3)c2)c1)Nc1ccccc1Cl	enzyme activity, inhibitor	5 µM	remaining activity	95.6%
COc1cc(Nc2cnc(C#N)c(O[C@H](C)CN(C)C)n2)ncc1-c1cnn(C)c1	enzyme activity, inhibitor, radiometric	10 µM	remaining activity	23%
CN(c1ncccc1CNc1nc(Nc2ccc3c(c2)CC(=O)N3)ncc1C(F)(F)F)S(C)(=O)=O	enzyme activity, inhibitor	1 µM	inhibition	41%
Cn1nc(C(=O)NCc2ccc(C(=O)O)cc2)cc1-c1ccc2[nH]ccc2c1	cell-free assay, competition with immobilised ligand	0.1 µM	remaining binding	100%
Cc1ccc(Nc2nccc(N(C)c3ccc4c(C)n(C)nc4c3)n2)cc1S(N)(=O)=O	cell-free assay	0.5 µM	remaining signal	71.7%
CN1CCN(c2cnc3c(C4CCN(C(=O)c5ccc(OC(F)(F)F)cc5N)CC4)ncnc3c2)CC1	cell-free assay, competition with immobilised ligand	1 µM	remaining binding	100%
CNC(=O)c1cc(Oc2ccc(NC(=O)Nc3ccc(Cl)c(C(F)(F)F)c3)cc2)ccn1	enzyme activity, inhibitor	0.3 µM	inhibition	3%
CO[C@@H](C)c1c(Nc2ccc([C@H](N(C)C(=O)C3CCS(=O)(=O)CC3)C(F)(F)F)cc2)cnc2cc(Cl)nn12	cell-free assay, competition with immobilised ligand	1 µM	remaining binding	100%
CCCOc1ccc(OC)c(F)c1C(=O)c1ccc(C(=O)N[C@@H]2CNC[C@H]2NC(=O)c2ccc3[nH]ncc3c2)cc1	enzyme activity, inhibitor	10 µM	remaining activity	102%
